The values that follow come from ChEMBL document CHEMBL1134474, “Synthesis and biological evaluation of novel A-ring modified hexacyclic camptothecin analogues” (J Med Chem, 2001).

The subject of one assay is WiDr. In words: In Vitro cytotoxicity against human colon cancer cell line (WiDr). It is filed as functional, cell-based. Put shortly:
(§1)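 Cells grown in RPMI 1640 with 10% heat-inactivated FBS and penicillin-streptomycin, at 37 °C under 5% CO2. Seeding density set per line from growth curves. Eight concentrations diluted from DMSO stock, 4 days exposure. MTT added for 4 h, formazan dissolved in DMSO, absorbance at 550 nm. […] Three or more determinations.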

For assay [1], the target named is Acetylcholinesterase (Homo sapiens) (UniProt P22303). The assay is described as follows: Percent inhibition of acetylcholinesterase using ATCh1 as a substrate. Conditions: concentration not given here. Set-up: concentration or dose not given beside the values. In short, it runs like this: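 AChE (0.05 unit) with 10 mM DTNB and compound at 2 µM in 0.1 M potassium phosphate pH 8.0, preincubated 15 min at 37 °C. Reaction started with 85 µM acetylthiocholine iodide, 15 min at 37 °C. Absorbance at 412 nm, expressed as percent of colour without compound. Three or more determinations.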
Sequence of Acetylcholinesterase (Homo sapiens) (P22303 whole entry): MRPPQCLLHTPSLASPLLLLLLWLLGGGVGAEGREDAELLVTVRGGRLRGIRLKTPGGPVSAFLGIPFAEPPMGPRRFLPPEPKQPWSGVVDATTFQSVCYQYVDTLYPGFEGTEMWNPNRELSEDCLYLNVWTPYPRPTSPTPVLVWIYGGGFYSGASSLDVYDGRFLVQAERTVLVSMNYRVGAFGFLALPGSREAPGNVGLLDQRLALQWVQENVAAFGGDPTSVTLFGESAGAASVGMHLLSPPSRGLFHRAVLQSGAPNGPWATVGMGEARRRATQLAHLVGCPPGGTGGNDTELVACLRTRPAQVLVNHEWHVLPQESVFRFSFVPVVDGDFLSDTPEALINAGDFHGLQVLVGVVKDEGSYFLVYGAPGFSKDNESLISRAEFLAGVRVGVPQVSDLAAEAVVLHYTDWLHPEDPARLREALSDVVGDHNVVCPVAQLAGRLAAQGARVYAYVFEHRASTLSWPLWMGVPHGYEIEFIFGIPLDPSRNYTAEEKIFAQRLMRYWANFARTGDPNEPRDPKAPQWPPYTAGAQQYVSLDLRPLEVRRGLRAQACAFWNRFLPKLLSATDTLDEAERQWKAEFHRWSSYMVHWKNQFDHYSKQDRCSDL

A further assay has as its system SK-BR-3. In words: In Vitro cytotoxicity against human breast cancer cell line (SK-BR-3). It is filed as functional, cell-based. In short, it runs like this:
as §1

The subject of another assay is MKN-45. In words: In Vitro cytotoxicity against human stomach cancer cell line (MKN45). It is filed as functional, cell-based. In short, it runs like this: as §1
The subject of the next assay is SK-OV-3. In words: In Vitro cytotoxicity against human ovarian cancer cell line (SK-OV-3). It counts as functional, cell-based. In short, it runs like this:
as §1

The next assay has as its system NCI-H128. The assay is described as follows: In Vitro cytotoxicity against human lung cancer cell line (H128). It counts as functional, cell-based. In short, it runs like this: as §1
The next assay relates to A549. The assay is described as follows: In Vitro cytotoxicity against human lung cancer cell line (A549). It is filed as functional, cell-based. In short, it runs like this:
as §1

In a further assay the target is T1, DNA topoisomerase 1 (Mus musculus, UniProt Q04750).
T1 sequence (Q04750 whole entry): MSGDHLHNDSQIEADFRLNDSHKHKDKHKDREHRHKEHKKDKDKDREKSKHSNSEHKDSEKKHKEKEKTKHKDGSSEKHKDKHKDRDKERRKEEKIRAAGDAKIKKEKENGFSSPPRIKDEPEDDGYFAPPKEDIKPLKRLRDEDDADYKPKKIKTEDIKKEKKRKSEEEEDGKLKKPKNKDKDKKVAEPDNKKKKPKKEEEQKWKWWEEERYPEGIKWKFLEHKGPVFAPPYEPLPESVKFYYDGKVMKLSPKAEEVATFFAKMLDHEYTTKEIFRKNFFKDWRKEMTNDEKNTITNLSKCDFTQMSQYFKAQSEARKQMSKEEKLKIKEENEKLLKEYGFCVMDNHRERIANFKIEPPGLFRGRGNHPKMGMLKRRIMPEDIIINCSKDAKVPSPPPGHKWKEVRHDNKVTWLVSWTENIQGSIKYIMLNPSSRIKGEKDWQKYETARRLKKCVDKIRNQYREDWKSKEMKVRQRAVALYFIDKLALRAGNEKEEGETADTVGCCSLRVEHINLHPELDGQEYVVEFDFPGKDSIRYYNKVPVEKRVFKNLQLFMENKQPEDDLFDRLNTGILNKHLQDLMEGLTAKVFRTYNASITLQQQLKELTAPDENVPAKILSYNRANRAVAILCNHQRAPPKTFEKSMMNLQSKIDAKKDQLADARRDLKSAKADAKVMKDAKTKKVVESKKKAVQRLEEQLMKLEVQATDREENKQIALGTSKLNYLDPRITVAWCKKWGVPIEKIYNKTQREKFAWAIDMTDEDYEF
In words: Average concentration to cause 50% inhibition of topo 1 using the cleavable complex assay.

Assay [2] is described as follows: Antitumor activity against MTW28 WiDr xenografts in nude mice at a dose of 10 umol/kg. It counts as functional, Mus musculus. In short, it runs like this:
(§2)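 Treatment started about 3 weeks after transplant, at tumor weight 100 to 200 mg. 12 mice per group. Suspended in 0.5% CMC aqueous solution, given i.p. q4d×8 at 10 µmol/kg per injection. Calipers, V = 1/2 × a × b2. Read-outs on day 28: MTW, RTG (MTW28/MTW0), IR = (1 − RTG treated/RTG control) × 100. PR means 50% or greater regression.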

The nature of assay [3]: Percentage of inhibition rate (IR) against WiDr xenografts in nude mice at a dose of 10 umol/kg. It is filed as functional, Mus musculus. In short, it runs like this:
as §2

Assay [4] in a line: Relative tumor growth (RTG), calculated by dividing MTW28 by that on day 0 (MTW0) against WiDr xenografts in nude mice at a dose of 10 umol/kg. It counts as functional, Mus musculus. Put shortly:
as §2

The nature of assay [5]: Antitumor activity against MTW0 WiDr xenografts in nude mice at a dose of 10 umol/kg. It is filed as functional, Mus musculus. Put shortly: as §2
A short description of assay [6]: Percentage of complete regression (CR) against WiDr xenografts in nude mice at a dose of 10 umol/kg. It is filed as functional, Mus musculus. Put shortly:
as §2

A short description of assay [7]: Percentage of 50% or greater regression (PR) against WiDr xenografts in nude mice at a dose of 10 umol/kg. It counts as functional, Mus musculus. In short, it runs like this: as §2

As to `CCc1c2c(nc3ccc4c(c13)N(C)CCO4)-c1cc3c(c(=O)n1C2)COC(=O)[C@]3(O)CC`, the IC50 in the assay with WiDr was found to be 0.135 µM; with SK-BR-3, 0.107 µM; in the assay on MKN-45, 0.152 µM; in the assay on SK-OV-3, 0.142 µM; in the assay on NCI-H128, 0.076 µM; in the assay on A549, 0.085 µM. In addition, the IC50 on DNA topoisomerase 1 came to 1600 µM. Moreover, in [1], the inhibition is 19%.

For the molecule `CCc1c2c(nc3ccc(O)cc13)-c1cc3c(c(=O)n1C2)COC(=O)[C@]3(O)CC` [7-ETHYL-10-HYDROXYCAMPTOTHECIN], the Activity in assay [2] was found to be 27 mg; in [5], 177 mg. The IC50 in the assay with WiDr came out at 0.014 µM; in the assay with SK-BR-3, 0.004 µM; in the assay on MKN-45, 0.008 µM; in the assay on SK-OV-3, 0.011 µM; in the assay on NCI-H128, 0.006 µM; with A549, 0.016 µM. At DNA topoisomerase 1, 4 µM corresponded to half-maximal inhibition (IC50). In assay [1], this molecule registered an inhibition of 13%. Also, the IR in assay [3] turned out to be 98.2%. In addition, the RTG in [4] is given as 0.15. The same molecule showed a CR in [6] of 75%. Besides, the PR in assay [7] is given as 8%.

As for `CC[C@@]1(O)C(=O)OCc2c1cc1n(c2=O)Cc2cc3c4c(ccc3nc2-1)OCCN4`, the IC50 with WiDr was 0.023 µM; in the assay with SK-BR-3 it was 0.019 µM; with MKN-45, 0.02 µM; with SK-OV-3, 0.028 µM; in the assay on NCI-H128, 0.013 µM; in the assay with A549 it was 0.023 µM. The molecule further showed a 50% inhibitory concentration (IC50) against DNA topoisomerase 1 of 41 µM. Also, the inhibition in assay [1] came out at 13%.

`CC[C@@]1(O)C(=O)OCc2c1cc1n(c2=O)Cc2cc3c4c(cc(CN(C)C)c3nc2-1)OCCN4`: the IC50 with WiDr amounted to 3.19 µM; with MKN-45 it was 9.57 µM; with SK-OV-3, 8.63 µM; with NCI-H128, 8.5 µM; in the assay with A549, 8.07 µM.

On to `CCc1c2c(nc3ccc4c(c13)NCCO4)-c1cc3c(c(=O)n1C2)COC(=O)[C@]3(O)CC`, for which the Activity in assay [2] was found to be 21 mg; in assay [5] it was 176 mg. In addition, the IC50 came out at 0.016 µM with WiDr; 0.013 µM in the assay on SK-BR-3; 0.02 µM with MKN-45; 0.014 µM with SK-OV-3; 0.007 µM in the assay on NCI-H128; 0.014 µM with A549. The molecule also came in with an IC50 at DNA topoisomerase 1 of 5 µM. This molecule yielded an inhibition in assay [1] of 12%. The molecule also registered an IR in assay [3] of 98.6%. Also, in assay [4], the RTG is recorded as 0.12. Further, the CR in assay [6] is on record as 75%. This molecule also came in with a PR in assay [7] of 25%.

As to `CCN1CCOc2ccc3nc4c(cc3c21)Cn1c-4cc2c(c1=O)COC(=O)[C@]2(O)CC`, the IC50 in the assay on WiDr amounted to 0.021 µM; in the assay on SK-BR-3, 0.016 µM; with MKN-45, 0.019 µM; with SK-OV-3 it was 0.019 µM; in the assay with NCI-H128, 0.013 µM; in the assay with A549, 0.017 µM. On DNA topoisomerase 1, this molecule registered a concentration for half-maximal inhibition (IC50) of 12 µM. The same molecule displayed an inhibition in [1] of 9%.

`CC[C@@]1(O)C(=O)OCc2c1cc1n(c2=O)Cc2cc3c(CN(C)C)c(O)ccc3nc2-1` [TOPOTECAN]: the IC50 in the assay on WiDr amounted to 0.056 µM; in the assay with SK-BR-3, 0.026 µM; with MKN-45, 0.038 µM; in the assay on SK-OV-3, 0.048 µM; with NCI-H128, 0.031 µM; with A549, 0.054 µM. In assay [1], the inhibition was determined as 20%.

Regarding `CC[C@@]1(O)C(=O)OCc2c1cc1n(c2=O)Cc2cc3c4c(cc(CN5CCOCC5)c3nc2-1)OCCN4`, the IC50 with WiDr worked out at 5.34 µM; with MKN-45, 15.4 µM; in the assay with SK-OV-3, 10.6 µM; with NCI-H128 it was 7.44 µM; in the assay on A549 it was 9.59 µM.

Turning to `CC[C@@]1(O)C(=O)OCc2c1cc1n(c2=O)Cc2cc3c4c(ccc3nc2-1)OCCN4C`, the IC50 is 0.023 µM in the assay with WiDr; 0.025 µM in the assay on SK-BR-3; 0.019 µM with MKN-45; 0.026 µM in the assay with SK-OV-3; 0.01 µM in the assay with NCI-H128; 0.021 µM with A549. This molecule also came in with an IC50 against DNA topoisomerase 1 of 21 µM. In [1], this molecule came in with an inhibition of 14%.

Take `CC[C@@]1(O)C(=O)OCc2c1cc1n(c2=O)Cc2cc3c4c(ccc3nc2-1)OCCN4CC#N`: the IC50 is 0.03 µM in the assay on WiDr; 0.017 µM in the assay with SK-BR-3; 0.04 µM in the assay on MKN-45; 0.032 µM in the assay on SK-OV-3; 0.014 µM in the assay with NCI-H128; 0.037 µM with A549. On DNA topoisomerase 1, this molecule registered an IC50 of 16 µM. The molecule also came in with an inhibition in [1] of 20%.

Consider `CC[C@@]1(O)C(=O)OCc2c1cc1n(c2=O)Cc2cc3ccccc3nc2-1` [CAMPTOTHECIN], for which the IC50 came to 0.017 µM in the assay with WiDr; 0.02 µM in the assay with SK-BR-3; 0.017 µM in the assay on MKN-45; 0.02 µM in the assay with SK-OV-3; 0.018 µM with NCI-H128; 0.014 µM in the assay with A549. This molecule had an IC50 against DNA topoisomerase 1 of 40 µM. The molecule further showed an inhibition in assay [1] of 23%.

Regarding `CC[C@@]1(O)C(=O)OCc2c1cc1n(c2=O)Cc2cc3c4c(ccc3nc2-1)OCCN4CCN`, the IC50 in the assay on WiDr came out at 0.415 µM; with SK-BR-3, 0.417 µM; in the assay with MKN-45 it was 0.536 µM; in the assay with SK-OV-3, 0.533 µM; in the assay on NCI-H128 it was 0.174 µM; in the assay with A549 it was 0.507 µM. The molecule further gave an IC50 against DNA topoisomerase 1 of 133 µM. The molecule also came in with an inhibition in assay [1] of 17%.
